Experimental findings from ChEMBL document CHEMBL3576777, “Hypocoprins A-C: new sesquiterpenoids from the coprophilous fungus Hypocopra rostrata” (J Nat Prod, 2015) are described below.

Assay [1] deals with Staphylococcus aureus. Briefly: Antibacterial activity against Staphylococcus aureus ATCC 29213 by agar disk diffusion method. In kind it is functional. The method in brief: (§1)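 Agar disk diffusion following standard protocols; test material applied at 200 μg/disk; gentamicin at 20 μg/disk served as the standard. Organisms: S. aureus ATCC 29213, B. subtilis ATCC 6051, E. coli ATCC 25922 and C. albicans ATCC 14053. Read-out was the diameter of the inhibitory zone in mm.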
(In general: Agar diffusion results depend on both activity and mobility in agar.)

In a further assay the test system is U2OS. Briefly: Cytotoxicity against human U2OS cells assessed as cell viability after 48 hrs by CellTiter-Blue assay. The class given is functional, cell-based. The method in brief:
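Human osteosarcoma U2OS cells were seeded at 250 cells per well in 384-well format and incubated overnight. Each well received 50 nL of a 10 mM DMSO stock, in duplicate, then 48 h at 37 °C. CellTiter-Blue reagent was added, followed by a further 22 h at 37 °C. […] was read at 530/580 nm.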
For orientation: Resazurin is reduced to fluorescent resorufin, in cell work by metabolically active cells.

In assay [2] the test system is Bacillus subtilis. Briefly: Antibacterial activity against Bacillus subtilis ATCC 6051 by agar disk diffusion method. The class given is functional, organism-based. A digest of the protocol: as §1
For assay [3], the system named is Escherichia coli. Kind of assay: Antibacterial activity against Escherichia coli ATCC 25922 by agar disk diffusion method. In kind it is functional, organism-based. A digest of the protocol: as §1
In assay [4] the test system is Candida albicans. Kind of assay: Antifungal activity against Candida albicans ATCC 14053 by agar disk diffusion method. The class given is functional, organism-based. The method in brief:
as §1

Assay [5] concerns Candida albicans. Briefly: Antifungal activity against Candida albicans ATCC 14053 at 200 ug/disk by agar disk diffusion method. The class given is functional, organism-based. The method in brief:
as §1

The subject of assay [6] is Staphylococcus aureus. Kind of assay: Antibacterial activity against Staphylococcus aureus ATCC 29213 at 200 ug/disk by agar disk diffusion method. In kind it is functional. As to conditions: read-out: DIZ. The method in brief:
as §1

The subject of assay [7] is Escherichia coli. Briefly: Antibacterial activity against Escherichia coli ATCC 25922 at 200 ug/disk by agar disk diffusion method. The class given is functional, organism-based. The method in brief:
as §1

Assay [8] relates to Bacillus subtilis. Kind of assay: Antibacterial activity against Bacillus subtilis ATCC 6051 at 200 ug/disk by agar disk diffusion method. In kind it is functional. As to conditions: read-out: DIZ. The method in brief:
as §1

Activity calls are given as the source filed them. The calls are words filed in the database; no cut-off is given here.

Broadly, the IC50 is the midpoint of a concentration-inhibition curve. `C/C1=C\C[C@@H](O)[C@](C)(O)[C@H]2C[C@@H]2C(C)(C)C[C@H]1O`: the “diameter of the inhibition zone (DIZ)” value in the assay with Staphylococcus aureus [1] is listed as 9 mm. In the assay with U2OS, the IC50 is over 10 µM.

For `C=C1CC/C=C(\C)[C@H](O)CC(C)(C)[C@H]2C[C@H]12`, the outcome in the assay with Staphylococcus aureus [1], with Bacillus subtilis [2], in the assay on Escherichia coli [3] and in the assay with Candida albicans [4] was inactive. For the same compound, in the assay on U2OS, the IC50 was over 10 µM.

As for `C/C1=C\CC[C@](C)(O)[C@H]2C[C@@H]2C(C)(C)C[C@H]1O`, the result in the assay on Candida albicans [5] and in the assay with Escherichia coli [7] was inactive. Also, the zone of inhibition at 200 µg/disc in the assay on Staphylococcus aureus [6] and in the assay with Bacillus subtilis [8] was 13 mm throughout. The IC50 in the assay on U2OS is over 10 µM.
